Data set [1] concerns Mus musculus. Description: Average weight change of BDF1 female mice at a dose of 1.6 mg/kg per injection. It is filed as functional. A digest of the protocol:
(§1)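 BDF1 female mice implanted ip with 10^6 ascites leukemia cells, then given the aziridinomitosene on day 1 only, six mice per dose. Average weight change is the weight difference between the treated and control groups.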

For data set [2], the system named is Mus musculus. Description: Average weight change of BDF1 female mice at a dose of 51.2 mg/kg per injection. Type of data set: functional. In outline:
as §1

In data set [3] the test system is P388. The experiment in a line: Compound was tested for antitumor activity against P388 Murine leukemia in BDF1 female mice at a dose of 51.2 mg/kg per injection. Type of data set: functional, Mus musculus. A digest of the protocol: (§2)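 P388 ascites cells (10^6) implanted ip into BDF1 female mice. Aziridinomitosene given on day 1 only, six mice per dose; ten saline-treated mice on day 1 only as controls. Read-out is median survival time in days, %T/C = MST treated/MST control × 100, with 125 taken as significant. Mitomycin C run as a positive control at its optimal dose.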

In data set [4] the test system is Mus musculus. The experiment in a line: Average weight change of BDF1 female mice at a dose of 6.4 mg/kg per injection. Type of data set: functional. A digest of the protocol: as §1
Data set [5] deals with P388. The experiment in a line: (§3) Compound was tested for antitumor activity against P388 Murine leukemia in BDF1 female mice at a dose of 12.8 mg/kg per injection. It is filed as functional, Mus musculus. In outline: as §2
In data set [6] the test system is P388. Description: Compound was tested for antitumor activity against P388 Murine leukemia in BDF1 female mice at a dose of 3.2 mg/kg per injection. Type of data set: functional, Mus musculus. A digest of the protocol: as §2
Data set [7] can be described thus: Partition coefficient (logP). Type of data set: physicochemical. The conditions noted are these: octanol/water.
The subject of data set [8] is P388. The experiment in a line: Compound was tested for antitumor activity against P388 Murine leukemia in BDF1 female mice at a dose of 25.6 mg/kg per injection. It is filed as functional, Mus musculus. A digest of the protocol:
as §2

The test system of data set [9] is Mus musculus. The experiment in a line: Average weight change of BDF1 female mice at a dose of 12.8 mg/kg per injection. Type of data set: functional. In outline: as §1
In data set [10] the test system is P388. Description: Compound was tested for antitumor activity against P388 Murine leukemia in BDF1 female mice at a dose of 6.4 mg/kg per injection. It is filed as functional, Mus musculus. A digest of the protocol:
as §2

Data set [11] relates to Mus musculus. The experiment in a line: Average weight change of BDF1 female mice at a dose of 3.2 mg/kg per injection. It is filed as functional. In outline: as §1
Data set [12] relates to Mus musculus. Description: Average weight change of BDF1 female mice at a dose of 25.6 mg/kg per injection. It is filed as functional. In outline: as §1
The subject of data set [13] is P388. The experiment in a line: Minimum effective dose determined against P-388 Murine leukemia in BDF1 female mice. It is filed as functional. The conditions noted are these: Mus musculus, read-out: MED.
The subject of data set [14] is P388. Description: Compound was tested for antitumor activity against P388 Murine leukemia in BDF1 female mice at a dose of 1.6 mg/kg per injection (MST treated / MST control x 100). It is filed as functional, Mus musculus. A digest of the protocol: as §2
The test system of data set [15] is P388. Description: Compound was tested for antitumor activity against P388 Murine leukemia in BDF1 female mice at a dose of 3.2 mg/kg per injection (MST treated / MST control x 100). Type of data set: functional, Mus musculus. A digest of the protocol:
as §2

In data set [16] the test system is P388. The experiment in a line: Compound was tested for antitumor activity against P388 Murine leukemia in BDF1 female mice at a dose of 1.6 mg/kg per injection. It is filed as functional, Mus musculus. In outline:
as §2

Data set [17] deals with P388. Described as §3. It is filed as functional, Mus musculus. Also on record: unit not given here. In outline:
as §2

Data set [18] deals with L1210. The experiment in a line: Compound was tested for antitumor activity against L-1210 Murine leukemia in BDF1 female mice at dose of 40 mg/kg inj. Type of data set: functional, Mus musculus. A digest of the protocol: (§4)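 L-1210 run per NCI protocol. 10^6 ascites cells implanted ip into BDF1 female mice. Aziridinomitosene given on day 1 only, six mice per dose, with a control group of 36 mice. Median survival time in days is recorded, and %T/C = MST treated/MST control × 100, with 125 taken as significant.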

The subject of data set [19] is Mus musculus. Description: Average weight change of BDF1 female mice at a dose of 16 mg/kg per injection. It is filed as functional. A digest of the protocol:
as §1

The subject of data set [20] is P388. The experiment in a line: Compound was tested for antitumor activity against P388 Murine leukemia in BDF1 female mice at a dose of 16 mg/kg per injection. Type of data set: functional, Mus musculus. A digest of the protocol:
as §2

Data set [21] relates to Mus musculus. The experiment in a line: Average weight change of BDF1 female mice at a dose of 32 mg/kg per injection. Type of data set: functional. In outline:
as §1

Data set [22] deals with Mus musculus. The experiment in a line: Average weight change of BDF1 female mice at a dose of 64 mg/kg per injection. Type of data set: functional. A digest of the protocol:
as §1

The subject of data set [23] is Mus musculus. The experiment in a line: Average weight change of BDF1 female mice at a dose of 8 mg/kg per injection. Type of data set: functional. In outline: as §1
Data set [24] relates to L1210. Description: Compound was tested for antitumor activity against L-1210 Murine leukemia in BDF1 female mice at dose of 20 mg/kg inj. Type of data set: functional, Mus musculus. A digest of the protocol: as §4
Data set [25] concerns P388. The experiment in a line: Compound was tested for antitumor activity against P388 Murine leukemia in BDF1 female mice at a dose of 64 mg/kg per injection. Type of data set: functional, Mus musculus. In outline: as §2
Data set [26] has as its system P388. Description: Compound was tested for antitumor activity against P388 Murine leukemia in BDF1 female mice at a dose of 8 mg/kg per injection. Type of data set: functional, Mus musculus. A digest of the protocol:
as §2

Data set [27] has as its system P388. Description: Compound was tested for antitumor activity against P388 Murine leukemia in BDF1 female mice at a dose of 32 mg/kg per injection. Type of data set: functional, Mus musculus. In outline: as §2
Data set [28] concerns P388. Description: Compound was tested for antitumor activity against P388 Murine leukemia in BDF1 female mice at a dose of 1.6 mg/kg per injection given as MST treated / MST control x 100. Type of data set: functional, Mus musculus. A digest of the protocol:
as §2

The subject of data set [29] is Mus musculus. Description: Average weight change of BDF1 female mice at a dose of 24 mg/kg per injection. It is filed as functional. A digest of the protocol:
as §1

In data set [30] the test system is Mus musculus. The experiment in a line: Average weight change of BDF1 female mice at a dose of 48 mg/kg per injection. Type of data set: functional. In outline: as §1
Data set [31] relates to L1210. The experiment in a line: Compound was tested for antitumor activity against L-1210 Murine leukemia in BDF1 female mice at a dose of 12 mg/kg per injection. Type of data set: functional, Mus musculus. A digest of the protocol: as §4
Data set [32] deals with L1210. Description: Compound was tested for antitumor activity against L-1210 Murine leukemia in BDF1 female mice at a dose of 24 mg/kg per injection. It is filed as functional, Mus musculus. In outline: as §4
In data set [33] the test system is Mus musculus. The experiment in a line: Average weight change of BDF1 female mice at a dose of 6 mg/kg per injection. Type of data set: functional. A digest of the protocol:
as §1

The test system of data set [34] is L1210. Description: Compound was tested for antitumor activity against L-1210 Murine leukemia in BDF1 female mice at a dose of 48 mg/kg per injection. It is filed as functional, Mus musculus. A digest of the protocol: as §4
For data set [35], the system named is Mus musculus. The experiment in a line: Average weight change of BDF1 female mice at a dose of 12 mg/kg per injection. It is filed as functional. A digest of the protocol:
as §1

The subject of data set [36] is L1210. Description: Compound was tested for antitumor activity against L-1210 Murine leukemia in BDF1 female mice at a dose of 6 mg/kg per injection. It is filed as functional, Mus musculus. A digest of the protocol:
as §4

The term logP denotes a log measure of how a compound divides between an organic and an aqueous phase. In general, T/C refers to the result in the treated group divided by that in the control group, in per cent. `CC1=C(N2CC2C)C(=O)c2c(COC(N)=O)c3n(c2C1=O)CC1NC31` (centres undefined): the Weight change in the data set on Mus musculus [1] was 0 g; in the data set on Mus musculus [2], -1.3 g; in the data set with Mus musculus [4] it was -0.4 g; in the data set on Mus musculus [9], -0.5 g; in the data set on Mus musculus [11], 0 g; in the data set with Mus musculus [12], -1 g. For the same compound, the MST in the data set with P388 [3] is 219 days; in the data set with P388 [5] it was 156 days; in the data set with P388 [6], 138 days; with P388 [8] it was 181 % T/C; in the data set on P388 [10] it was 144 %T/C. In data set [7], the logP was 0.82. The minimal effective dose in the data set on P388 [13] was found to be 1.6 mg/kg. In addition, the T/C in the data set with P388 [14] was 125%.
For the compound `CC1=C(N2CC2)C(=O)c2c(COC(N)=O)c3n(c2C1=O)CC1C3N1C` (centres undefined), the Weight change with Mus musculus [1] is recorded as -1.3 g; in the data set with Mus musculus [2], -2.5 g; with Mus musculus [4] it was -1.1 g; in the data set on Mus musculus [9], -1.9 g; with Mus musculus [11] it was 0 g; with Mus musculus [12] it was -2.2 g. In addition, the MST turned out to be 139 days with P388 [3]; 239 % T/C in the data set on P388 [8]; 122 days in the data set with P388 [16]; 172 %T/C in the data set with P388 [10]; 172 in the data set on P388 [17]. The T/C in the data set on P388 [15] turned out to be 117%. In addition, the log partition coefficient (logP) in data set [7] was 0.71. The minimal effective dose in the data set with P388 [13] was 1.6 mg/kg.
For `C#CCNC1=C(C)C(=O)c2c(c(COC(N)=O)c3n2CC2NC32)C1=O` (centres undefined), the T/C was 140% in the data set with L1210 [18] and 122% in the data set with L1210 [24]. Further, the Weight change in the data set with L1210 [18] is on record as -2.8 g; in the data set with Mus musculus [19], -0.3 g; in the data set on Mus musculus [21], 0 g; in the data set on Mus musculus [22], -0.9 g; in the data set with Mus musculus [23] it was -0.2 g; in the data set on L1210 [24], -1.8 g. In data set [7], this compound registered a logP of 1.21. Also, the minimal effective dose in the data set on P388 [13] amounted to 16 mg/kg. In addition, the MST was 128 days with P388 [20], 172 days in the data set on P388 [25], 122 days with P388 [26] and 144 days in the data set with P388 [27].
As for `CC1=C(N)C(=O)c2c(COC(N)=O)c3n(c2C1=O)CC1C3N1C` (centres undefined), the figures for the MST in the data set with P388 [5] and with P388 [8] were 100 days and 100 % T/C, respectively. Besides, the Weight change is listed as -0.4 g in the data set on Mus musculus [9] and -0.1 g in the data set on Mus musculus [12]. The same compound registered a T/C in the data set with P388 [28] of 211%.
For `CC1=C(N)C(=O)c2c(COC(N)=O)c3n(c2C1=O)CC1NC31` (centres undefined), the Weight change in the data set on Mus musculus [29] is on record as -0.3 g; with Mus musculus [30] it was 0.2 g; with Mus musculus [4], -1.2 g; in the data set with Mus musculus [9], -0.8 g; with Mus musculus [33], 0.1 g; in the data set with Mus musculus [12] it was -0.8 g. The compound further registered a Weight change in the data set on Mus musculus [35] of 0 g. The T/C with L1210 [31] turned out to be 100%; with P388 [28], 211%; in the data set with L1210 [36], 100%. Moreover, the MST turned out to be 117 days in the data set on P388 [5]; 100 days in the data set with L1210 [32]; 128 % T/C in the data set with P388 [8]; 94 days with L1210 [34]; 117 %T/C in the data set with P388 [10]. In data set [7], this compound displayed a logP of 0.23. The minimal effective dose in the data set with P388 [13] was 25.6 mg/kg.

The values are drawn from ChEMBL document CHEMBL1123541, “Preparation and antitumor activity of 7-substituted 1,2-aziridinomitosenes” (J Med Chem, 1986).
